Test results from ChEMBL document CHEMBL5230161, “Exploring structural effects in a new class of NRF2 inhibitors” (RSC Med Chem, 2023).
Converted amounts (≈) assume the structure as drawn. The source made the active and inactive calls. The calls are words filed in the database; no cut-off is given here.

Tests used:
MCF7 [1] = experiment: Inhibition of NRF2/ARE (unknown origin) transfected in human MCF7 cells assessed as cellular activity preincubated with compound for 1 hrs followed by tBHQ addition and measured after 24 hrs by steady-glo luciferase assay relative to control; type: cell-based; set-up: concentration or dose not given beside the values; details: time 25.0 hrs, dose or concentration not given here
[2] = biological target: T1, Nuclear factor erythroid 2-related factor 2 (Homo sapiens) (UniProt Q16236); experiment: Activation of Nrf2 (unknown origin) assessed as cellular activity; set-up: concentration or dose not given beside the values; details: filed as activator
T1 sequence (whole entry): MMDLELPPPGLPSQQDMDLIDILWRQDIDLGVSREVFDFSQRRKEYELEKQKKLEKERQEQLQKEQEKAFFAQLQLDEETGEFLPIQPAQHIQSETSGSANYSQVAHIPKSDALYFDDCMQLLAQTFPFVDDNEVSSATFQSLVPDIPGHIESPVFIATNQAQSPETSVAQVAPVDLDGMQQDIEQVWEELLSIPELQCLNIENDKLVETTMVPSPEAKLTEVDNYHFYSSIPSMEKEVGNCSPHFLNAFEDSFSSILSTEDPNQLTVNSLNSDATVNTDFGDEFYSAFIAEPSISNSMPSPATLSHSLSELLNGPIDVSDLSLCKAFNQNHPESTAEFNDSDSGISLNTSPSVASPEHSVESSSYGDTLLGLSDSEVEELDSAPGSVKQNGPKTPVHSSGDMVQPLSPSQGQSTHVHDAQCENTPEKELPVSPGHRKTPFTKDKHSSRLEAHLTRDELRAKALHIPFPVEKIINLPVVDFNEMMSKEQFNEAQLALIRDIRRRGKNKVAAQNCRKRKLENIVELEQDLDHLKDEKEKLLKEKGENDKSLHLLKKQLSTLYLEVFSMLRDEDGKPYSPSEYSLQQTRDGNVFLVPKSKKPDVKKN

A549 [3] = experiment: Antiproliferative activity against human A549 cells assessed as inhibition of cell growth incubated for 72 hrs by MTT assay; type: functional; set-up: scale not given: the % may be the effect or the level left
In short: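 A549 human lung cancer cells exposed to a single 5 μmol L⁻¹ dose for 72 h; viability read by MTT assay.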

[4] = Solubility of the compound in pH 7.4 PBS buffer; type: physicochemical
A549 [5] = experiment: Induction of cell cycle arrest in human A549 cells assessed as accumulation of cells at G2/M phase at 10 uM incubated for 24 hrs by PI staining based flow cytometric analysis; type: functional
In short: (§1)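 A549 or H460 cells synchronized in low-serum medium 12 h, then inhibitor 24 h; propidium iodide staining, flow cytometry, univariate cell-cycle model (Watson pragmatic, G0/1 and G2/M peak constraints); % of total cells as mean ± SE, n = 2-3 independent experiments.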

NCI-H460 [6] = experiment: Induction of cell cycle arrest in human NCI-H460 cells assessed as accumulation of cells at G2/M phase at 10 uM incubated for 24 hrs by PI staining based flow cytometric analysis; type: functional; in short: as §1
A549 [7] = experiment: Inhibition of cell migration in human A549 cells at 10 uM incubated for 24 hrs by DAPI staining based transwell migration assay relative to control; type: functional
In short: (§2)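 Transwell migration of A549 cells seeded in serum-free medium with DMSO vehicle or compound (1, 5, 10 μmol L⁻¹) in top chamber; bottom medium with compound and 5% FBS chemoattractant; 24 h, filters fixed, unmigrated cells removed, DAPI stain, 9 fields imaged per insert; two inserts per condition, n = 2-3; one- or two-way ANOVA vs vehicle.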

[8] = biological target: T1, Nuclear factor erythroid 2-related factor 2 (Homo sapiens); experiment: Activation of Nrf2 (unknown origin) assessed as cellular activity measured before deprotection of compound; details: filed as activator
[9] = biological target: T1, Nuclear factor erythroid 2-related factor 2 (Homo sapiens); experiment: Inhibition of NRF2 signalling pathway in human A549 cells assessed as decrease in NQO1 mRNA level at 5 to 10 uM incubated for 24 hrs by RT-PCR analysis; type: cell-based; details: dose 5-10 µM
In short: (§3)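 A549 cells incubated with compound 24 h; NQO1, GCLC, AKR1C2, GCLM mRNA by RT-PCR, normalized to GAPDH and DMSO vehicle; representative of 3 independent experiments.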

[10] = biological target: T1, Nuclear factor erythroid 2-related factor 2 (Homo sapiens); experiment: Inhibition of NRF2 signalling pathway in human A549 cells assessed as decrease in GCLC mRNA level at 5 to 10 uM incubated for 24 hrs by RT-PCR analysis; type: cell-based; details: dose 5-10 µM; in short: as §3
[11] = biological target: T1, Nuclear factor erythroid 2-related factor 2 (Homo sapiens); experiment: Inhibition of NRF2 signalling pathway in human A549 cells assessed as decrease in AKR1C2 mRNA level at 5 to 10 uM incubated for 24 hrs by RT-PCR analysis; type: cell-based; details: dose 5-10 µM; in short: as §3
[12] = biological target: T1, Nuclear factor erythroid 2-related factor 2 (Homo sapiens); experiment: Inhibition of NRF2 signalling pathway in human A549 cells assessed as decrease in GCLM mRNA level at 5 to 10 uM incubated for 24 hrs by RT-PCR analysis; type: cell-based; details: dose 5-10 µM; in short: as §3
A549 [13] = experiment: Antiproliferative activity against human A549 cells assessed as reduction in cell viability incubated for 72 hrs by MTT assay; type: functional, cell-based; details: A549, 72 h
NCI-H358 = experiment: Antiproliferative activity against human NCI-H358 cells assessed as reduction in cell viability incubated for 72 hrs by MTT assay; type: functional, cell-based; details: NCI-H358, 72 h
A549 [14] = experiment: Induction of cell cycle arrest in human A549 cells assessed as accumulation of cells at G2/M phase at 3 uM incubated for 24 hrs by PI staining based flow cytometric analysis; type: functional; in short: as §1
NCI-H460 [15] = experiment: Induction of cell cycle arrest in human NCI-H460 cells assessed as accumulation of cells at G2/M phase at 3 uM incubated for 24 hrs by PI staining based flow cytometric analysis; type: functional; in short: as §1
A549 [16] = experiment: Inhibition of cell migration in human A549 cells at 1 uM incubated for 24 hrs by DAPI staining based transwell migration assay; type: functional; in short: as §2
A549 [17] = experiment: Inhibition of cell migration in human A549 cells at 5 uM incubated for 24 hrs by DAPI staining based transwell migration assay relative to control; type: functional; in short: as §2
MCF7 [18] = experiment: Inhibition of NRF2/ARE (unknown origin) transfected in human MCF7 cells assessed as cellular activity measured before deprotection of compound preincubated with compound for 1 hrs followed by tBHQ addition and measured after 24 hrs by steady-glo luciferase assay relative to control; type: cell-based; details: time 25.0 hrs, dose or concentration not given here

Structure (SMILES)	inhibition (MCF7 [1])	Activity [2]	other results
Cc1cc(C)cc(Nc2ncc(-c3cccc(Cl)c3)cc2C#N)c1	18.2%	–	–
Cc1cc(N)cc(Nc2nc3ccccc3cc2C#N)c1	–	-9.5%	–
Cc1cc(Nc2ncc(-c3ccccc3)cc2C#N)nc(C)n1	–	-33.9%	–
Cc1cc(Br)cc(Nc2nc(C)c(-c3ccccc3)cc2C#N)c1	58.4%	–	Activity (A549 [3]): 35.3%
N#Cc1c(-c2ccccc2)ccnc1Nc1cc(Br)ccn1	7.5%	–	–
Cc1cc(C)cc(Oc2ncc(-c3ccccc3)cc2C#N)c1	–	-45.4%	–
Cc1cc(C)cc(Nc2ncc(-c3cccc(O[Si](C)(C)C(C)(C)C)c3)cc2C#N)c1	12.6%	–	–
Cc1cc(C)cc(Nc2nc(C)c(C(C)C)cc2C#N)c1	–	-6.3%	–
Cc1cc(Nc2ncc(-c3ccccc3)cc2C#N)ccn1	–	-20.3%	–
Cc1cncc(Nc2ncc(-c3ccccc3)cc2C#N)n1	13.2%	–	–
CCOC(=O)c1ccnc(Nc2ncc(-c3ccccc3)cc2C#N)c1	–	-0.1%	–
COc1ccc(-c2cnc(Nc3cc(C)cc(C)c3)c(C#N)c2)cc1	–	-1.5%	–
Cc1cc(C)nc(Nc2ncc(-c3ccccc3)cc2C#N)n1	11.2%	–	–
Cc1nc(Nc2cc(Br)cc(Br)c2)c(C#N)cc1-c1ccccc1	7.7%	–	–
Cc1nc(Nc2cc(Cl)cc(Cl)c2)c(C#N)cc1-c1ccccc1	15.7%	–	–
Cc1cc(C)cc(Nc2nccc(-c3ccccc3)c2C#N)c1	39%	–	–
Cc1cccc(Nc2nc(C)c(-c3ccccc3)cc2C#N)c1	40.9%	–	–
N#Cc1cc(-c2ccccc2)cnc1Nc1ccccn1	25.5%	–	–
Cc1cc(C)cc(Nc2ncc(-c3ccccc3)nc2C#N)c1	–	-7.8%	–
N#Cc1cc(-c2ccccc2)cnc1Nc1cc(C(F)(F)F)ccn1	55.3%	–	–
CCc1ccnc(Nc2ncc(-c3ccccc3)cc2C#N)c1	42.3%	–	–
Cc1cc(Nc2ncc(-c3ccccc3)cc2C#N)cc(C)c1C	–	-32.3%	–

Structure (SMILES)	inhibition (MCF7 [1])	Activity [2]	other results
Cc1cc(C)cc(Nc2ncc(-c3cccnc3)cc2C#N)c1	–	-8.7%	–
Cc1cc(C)cc(Nc2nc(C)c(-c3ccccc3)cc2C#N)c1	54.6%	–	solubility [4]: 3 µM (≈ 0.94 µg/mL); Activity (A549 [3]): 9.8%; Activity (A549 [5]): Active; Activity (NCI-H460 [6]): Active; inhibition at 10 µM (A549 [7]): 65%
Cc1cc(C)cc(Nc2nc3ncccc3cc2C#N)c1	–	-42.7%	–
Cc1cc(C)cc(Nc2ncc(-c3ccccc3Cl)cc2C#N)c1	32.9%	–	–
Cc1cncc(Nc2ncc(-c3ccccc3)cc2C#N)c1	25.3%	–	–
Cc1cc(C)cc(Cc2ncc(-c3ccccc3)cc2C#N)c1	–	-33.9%	–
CC(=O)N(c1cc(C)cc(C)c1)c1nc(C)c(-c2ccccc2)cc1C#N	12.5%	–	–
Cc1nc(Nc2cccc(I)c2)c(C#N)cc1-c1ccccc1	51.8%	–	Activity (A549 [3]): 26.6%
CC(C)(C)[Si](C)(C)OCc1ccnc(Nc2ncc(-c3ccccc3)cc2C#N)c1	43.3%	–	–
N#Cc1cc(-c2ccccc2)cnc1Nc1cnccn1	28.3%	–	–
N#Cc1c(-c2ccccc2)ccnc1Nc1cc(CO)ccn1	–	-31.8%	Activity [8]: -4.65%
COc1cc(OC)cc(-c2cnc(Nc3cc(C)cc(C)c3)c(C#N)c2)c1	–	-23.3%	–
Cc1cc(C)cc(Nc2ncc(-c3ccc(Cl)cc3)cc2C#N)c1	–	-4.9%	–
N#Cc1cc(-c2ccccc2)cnc1Nc1cc(C2CC2)ccn1	–	-23.6%	–
Cc1cc(C)cc(Nc2ncc(-c3cc(C)cc(C)c3)cc2C#N)c1	25.1%	–	–
COc1ccnc(Nc2nccc(-c3ccccc3)c2C#N)c1	–	-4.5%	–
Cc1nc(C)nc(Nc2ncc(-c3ccccc3)cc2C#N)n1	9.6%	–	–
N#Cc1cc(-c2ccccc2)cnc1Nc1ccc(Cl)nn1	–	-131%	–
Cc1ccnc(Nc2nccc(-c3ccccc3)c2C#N)c1	35.4%	–	–
Cc1cc(C)cc(Nc2nc(C)ccc2C#N)c1	6.1%	–	–
Cc1cc(C)cc(Nc2nc(C)c(-c3ccccc3)cc2C(N)=O)c1	–	-18.1%	–
Cc1cc(C)cc(Nc2nc(C)c(-c3cccc(Cl)c3)cc2C#N)c1	49.2%	–	–

Structure (SMILES)	inhibition (MCF7 [1])	Activity [2]	other results
Cc1nc(Nc2cccc(CO)c2)c(C#N)cc1-c1ccccc1	16.7%	–	–
Cc1ccc(C)c(Nc2nc(C)c(-c3ccccc3)cc2C#N)c1	51%	–	–
Cc1cc(C)nc(Nc2ncc(-c3ccccc3)cc2C#N)c1	20%	–	–
Cc1ccnc(Nc2ncc(-c3ccccc3)cc2C#N)c1	46.7%	–	solubility [4]: 209 µM (≈ 59.8 µg/mL); Activity (A549 [3]): 59.8%; inhibition [9]: Active; inhibition [10]: Active; inhibition [11]: Active; inhibition [12]: Active; IC50 (A549 [13]): 610 nM; IC50 (NCI-H358): 580 nM; Activity (A549 [14]): Active; Activity (NCI-H460 [15]): Active; inhibition at 10 µM (A549 [7]): 79%; inhibition (A549 [16]): inactive; inhibition at 5 µM (A549 [17]): 72%
COc1ccnc(Nc2ncc(-c3ccccc3)cc2C#N)c1	39.7%	–	–
N#Cc1c(-c2ccccc2)ccnc1Nc1ccccn1	–	-78.1%	–
Cc1nc(Nc2cccc(C(C)O)c2)c(C#N)cc1-c1ccccc1 (stereo not drawn)	5.2%	–	inhibition (MCF7 [18]): 26%
COc1cc(Nc2ncc(-c3ccccc3)nc2C#N)cc(OC)c1	–	-66%	–
Cc1cc(Nc2nc(C)c(-c3ccccc3)cc2C#N)cc(C)c1Br	25.7%	–	–
Cc1cc(C)cc(Nc2nc(-c3ccccc3)ccc2C#N)c1	3.7%	–	–
Cc1ccc(-c2cnc(Nc3cc(C)cc(C)c3)c(C#N)c2)cc1	–	-29.6%	–
Cc1cc(C)cc(Nc2ncc(-c3ccncc3)cc2C#N)c1	–	-42.8%	–
Cc1cc(C)cc(Nc2ncc(-c3cc(Cl)cc(Cl)c3)cc2C#N)c1	2.9%	–	–
Cc1cc(C)cc(N(C)c2nc(C)c(-c3ccccc3)cc2C#N)c1	21.9%	–	–
Cc1cc(C)cc(Nc2ncc(-c3ccccc3)cc2C#N)c1	38.4%	–	solubility [4]: 4 µM (≈ 1.2 µg/mL)
Cc1cc(C)cc(Nc2nc3ccccc3cc2C#N)c1	21.2%	–	–
Cc1cc(Nc2nc(C)c(-c3ccccc3)cc2C#N)cc(C)c1C	37.2%	–	–
CCCc1nc(Nc2cc(C)cc(C)c2)c(C#N)cc1-c1ccccc1	–	-11.8%	–
Cc1cccc(Nc2ncc(-c3ccccc3)cc2C#N)n1	–	-13.8%	–
Cc1nc(Nc2cccc(C(C)C)c2)c(C#N)cc1-c1ccccc1	55.2%	–	solubility [4]: 0.9 µM (≈ 0.295 µg/mL)
